Laboratory results: publication PMC9398096 (Molecular Cancer Therapeutics, 2021)
Where “and” joins values, the source holds several entries; their conditions need not be identical. Equal entries are not always repeated. Where two headings read alike, the source gives them in different places.

Tests used:
[1] = system: LINE-1 methylation in MDS-L cells; test: LINE-1 methylation by bisulfite pyrosequencing in MDS-L cells; type: cell-based, human; details: 100 nmol/L; for LINE-1 methylation level: untreated 88.9%
[2] = system: LINE-1 methylation in SKM1 cells; test: LINE-1 methylation by bisulfite pyrosequencing in SKM1 cells; type: cell-based, human; details: 100 nmol/L, untreated 82.7%
[3] = Stability of the base moiety in an aqueous environment; details: pH 6
[4] = Pharmacokinetics in cynomolgus monkeys; type: in vivo, cynomolgus monkey
[5] = Long-term administration safety in BALB/c mice; type: in vivo; details: for anemia (hematopoietic toxicity) / survival on long-term administration: high dose: DAC 2.5 mg/kg or OR21 7.5 mg/kg
How it was run: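 Non-immunodeficient BALB/c mice received long-term dosing of the test compound at 7.5 (high) or 3.7 (low) mg/kg, or a reference hypomethylating agent at 2.5 or 1.25 mg/kg. Anemia and survival were monitored while dosing continued, through at least day 57.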

HL60R cells = test: HL60R xenograft model; type: in vivo, mice
[6] = mice, Supplementary Table S4, cited from earlier work
HL60 cells = test: HL60 xenograft mouse model; type: in vivo, BALB/c Rag-2/JAK3 double-deficient (BRJ) mice; details: for LINE-1 methylation in bone marrow cells / hemoglobin levels: DAC 1.0 mg/kg or OR21 2.7 mg/kg twice weekly; for LINE-1 methylation in bone marrow cells: vehicle 83.7%; for hemoglobin levels: at the time of sacrifice, vehicle 17.5 g/dL; for human CD45-positive cells in PB: day 37, vehicle 2.96%; for CD11b-positive cells in PB: late treatment from day +28, days +35 to +40, vehicle 43.3%
SKM1 cells = test: SKM1 xenograft mouse model; type: in vivo, BALB/c Rag-2/JAK3 double-deficient (BRJ) mice; details: twice weekly from day 7 posttransplantation
MDS and AML cells [7] = test: Apoptosis of MDS and AML cells; type: cell-based, human
MDS-L cells = test: Flow cytometry of differentiation markers CD11b and HLA-DR; type: cell-based, human
[8] = system: AZA-resistant HL60 (HL60R) cells; test: AZA-resistant HL60; type: cell-based, human; details: in vitro; similar extent as DAC, more effectively than AZA
DNMT1 = test: Western blot of DNMT1 in MDS and AML cell lines; type: cell-based, human; details: 100 or 500 nmol/L; MDS-L, SKM1, HL60, THP-1
[9] = system: LINE-1 methylation in HL60 cells; test: LINE-1 methylation by pyrosequencing in HL60 cells; type: cell-based, human; details: 500 nmol/L, untreated 83.7
[10] = system: LINE-1 methylation in Kasumi-1 cells; test: LINE-1 methylation by pyrosequencing in Kasumi-1 cells; type: cell-based, human; details: 500 nmol/L, untreated 90.7%
MDS and AML cells [11] = test: Cell proliferation; type: cell-based, human; details: dose-dependent
How it was run: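 Growth of MDS and AML cell lines was measured by CCK-8 assay after 72 hours of treatment across a dose range. IC50 was derived by nonlinear regression of the dose–response curves.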

[12] = system: LINE-1 methylation in THP-1 cells; test: LINE-1 methylation by pyrosequencing in THP-1 cells; type: cell-based, human; details: 500 nmol/L, untreated 69.0%
[13] = system: LINE-1 methylation in KG1a cells; test: LINE-1 methylation by pyrosequencing in KG1a cells; type: cell-based, human; details: 500 nmol/L, untreated 89.1%
[14] = DAC 1.0 mg/kg or OR21 2.7 mg/kg twice weekly from day 5, vehicle 44 days
[15] = DAC 1.0 mg/kg or OR21 2.7 mg/kg twice weekly from day 5
[16] = higher dose: DAC 2.0 mg/kg or OR21 5.4 mg/kg, vehicle 48 days

SMILES	LINE-1 methylation levels, effect of treatment [1]	LINE-1 methylation level [1]	LINE-1 methylation level [2]	half-life [3]	anemia (hematopoietic toxicity) [5]	survival on long-term administration [5]	median overall survival (HL60 cells; [14])	LINE-1 methylation in bone marrow cells (HL60 cells)	hemoglobin levels (HL60 cells)	human CD45-positive cells in PB (HL60 cells; [15])	median overall survival (HL60 cells; [16])	CD11b-positive cells in PB (HL60 cells)	other results
Nc1ncn([C@@H]2O[C@H](CO)[C@@H](O)[C@H]2O)c(=O)n1 [AZA, azacitidine]	did not decrease	88.8%	72.1%										
Nc1ncn([C@H]2C[C@H](O)[C@@H](CO)O2)c(=O)n1 [DAC, decitabine, reference compound]		75.2%	58.4% and 66.9%	~20 h	severe anemia	died within 80 days	46.5 days	56.3%	15.6 g/dL and 15.6 (±1.22) g/dL	1.67%	32 days	75.7%	AUC ([4]; 10.9 μmol/kg (1.67 mg/kg) intravenous): 0.49 (±0.17) μmol/L/hour; enteric bioavailability ([4]; higher dose): did not result in enteric bioavailability; anemia ([5]; low dose: DAC 1.25 mg/kg or OR21 3.7 mg/kg): more likely than OR21-treated mice to develop anemia; toxicity (HL60R cells): severe toxicity; peak plasma concentration of DAC ([6]; administration of 0.88 μmol/L/kg DAC (calculated as an AUC equivalent to that of released DAC)): 0.64 µmol/L
CC[Si](CC)(CC)OC[C@H]1O[C@@H](n2cnc(N)nc2=O)C[C@@H]1O [OR21, 5′-O-triethylsilyl-2′-deoxy-5-azacytidine]	significantly decreased	74.2%	66.9%	20 h	developed anemia by day 29, but recovered by day 57	all were still alive after 80 days	49 days	63.0%	17.1 g/dL and 17.1(±0.31) g/dL	0.75%	57 days	65.5%	human CD45-positive cells in peripheral blood (SKM1 cells; day 28, vehicle 6.40%): 0.31%; median overall survival (SKM1 cells; vehicle 29 days): > 53 days; apoptosis (MDS and AML cells [7]; MDS and AML cells, dose-dependent): induced apoptosis; apoptosis of primary cells (MDS and AML cells [7]; primary MDS and AML cells): induced apoptosis of primary MDS and AML cells; expression of CD11b (MDS-L cells): upregulated; expression of HLA-DR (MDS-L cells): downregulated; growth of HL60R cells [8]: inhibited growth; DNMT1 levels versus untreated cells (DNMT1): markedly lower; LINE-1 methylation level [9]: 76.0%; AUC ([4]; 10.9 μmol/kg (3.75 mg/kg) duodenal administration): 0.25 (±0.14) μmol/L/hour; AUC ([4]; 9.0 mg/kg (26.3 μmol/kg) duodenal administration): 0.45 ± 0.23 µmol/L/h; survival (HL60R cells; P = 0.0188): significantly prolonged survival; LINE-1 methylation level [10]: 78.6%; cell growth (MDS and AML cells [11]): inhibited growth; AUC of released DAC ([6]; intraperitoneal 1.59 μmol/L/kg OR21): 0.38 µmol/L/h; peak plasma concentration of DAC ([6]; intraperitoneal administration of 1.59 μmol/L/kg OR21): 0.43 µmol/L; LINE-1 methylation level [12]: 64.6%; LINE-1 methylation level [13]: 82.4%
